From PubChem BioAssay
Diaphorase act – compounds boosting diaphorase resazurin reduction – biochemical, uHTS, resorufin fluorescence, counter-screen for diaphorase-coupled primary assays, primary screen; Diaphorase/resazurin coupled assay, 16 min; hits give high values; 1 = vehicle wells, 0 = NADH-free wells; activation factor at 20 µM; hit rate 0.005% among 190,000;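 active means diaphorase activity raised at least twofold by the compound at 20 µM; inactive means activation factor below 2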
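System – purified diaphorase enzyme from Clostridium kluyveri · Input – enzyme 0.07 U/mL final · Also added – final NADH 0.114 mM, resazurin 0.1 mM · Measured by – fluorescence of resorufin, 544 nm excitation, 590 nm emission · Timing – 16 min enzyme reaction, ambient temperature · Measure – resorufin increase flagging diaphorase activators or reducers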
G6PDH counter – L. mesenteroides G6PDH inhibitors, counter-screen for G6PDH-coupled screening assays, biochemical, Leuconostoc mesenteroides enzyme | glucose-6-phosphate dehydrogenase [Leuconostoc mesenteroides] | Purified L. mesenteroides G6PDH, diaphorase/resazurin coupled fluorescence, 45 min | inhibition, % at 5 µM | hit rate 0.12% among 200,000 | AID 1020, 2008; in the data active means inhibition above about 50%
HKDC1 inh – HKDC1 hexokinase inhibitors, primary screen, biochemical, fluorescence, uHTS; inhibition, % at 20 µM; recombinant HKDC1, G6PDH/diaphorase resazurin coupled fluorescence; Q2TB90; hit rate 0.16% among 340,000;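 active means inhibition above about 35% when tested at 20 µM, limit read from the data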
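Test system: Recombinant HKDC1 (HK5) hexokinase enzyme, produced in-house | Input: HKDC1 at 5 µg/mL | Buffer or medium: Tris pH 8.0 buffer with MgCl2, Tween-20, BSA, BME | Schedule: 90 min reaction incubation at room temperature, dark | Technique: Resazurin-to-resorufin fluorescence via G6PDH and diaphorase coupling, 525/613 nm | Controls: DMSO wells with and without enzyme mix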
PfGluPho inh – PfG6PD enzyme inhibitors, primary screen, biochemical, fluorescence intensity, uHTS | glucose-6-phosphate dehydrogenase-6-phosphogluconolactonase (Plasmodium falciparum 3D7) | PfGluPho enzyme, NADPH resazurin-diaphorase fluorescence | inhibition, % at 20 µM | hit rate 0.78% among 350,000 | AID 504690, 2011;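 active means inhibition reaching at least a set limit at 20 µM in the primary screen, cut at about 59% in these data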
Diaph inh CS – diaphorase inhibitors and chemical oxidizers, primary screen, counter-screen for diaphorase-coupled primary assays, biochemical, uHTS, resorufin fluorescence | inhibition, % at 20 µM | diaphorase resazurin-to-resorufin fluorescence, NADH, 16 min; bacterial (C. kluyveri) enzyme, not human | hit rate 0.69% among 190,000;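 active means primary screen inhibition at 20 µM above a set limit, cut at about 50% in these data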
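Assay system: diaphorase enzyme from Clostridium kluyveri; Input: enzyme working solution with 0.14 U/mL diaphorase; Timing: 16 min at room temperature; Technique: resorufin fluorescence, excitation 544 nm, emission 590 nm; Benchmarks: positive control minus NADH, DMSO neutral control.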
HKDC1 act conf – HKDC1 hexokinase activators, confirmation, biochemical, single concentration | shares compounds with HKDC1 inh | recombinant HKDC1, G6PDH/diaphorase resazurin fluorescence; hits give low values | inhibition, % at 20 µM | hit rate 14% among 740 | AID 504708, 2011;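 active means inhibition at or below a set negative limit, negative inhibition meaning the enzyme was activated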
Of the large screens only hits and unclear results are named; the others gave an inactive call (follow-up assays come after a bar, where shown). In the library only some 1.2% were active in any assay of this set; here they are far more common.

CCC(=O)NCCc1nc2cc(NC(=O)c3cccc([N+](=O)[O-])c3)ccc2n1C	none (no result: Diaphorase act, G6PDH counter, Diaph inh CS)
O=C(Cn1ccccc1=S)c1ccc(Cl)c(Cl)c1	none (no result: Diaphorase act, G6PDH counter, Diaph inh CS)
CCOP(=O)(c1ccc(N(C)C)cc1)C(O)c1ccc(OC)cc1 (stereo unspecified)	HKDC1 inh 56 (no result: Diaphorase act, G6PDH counter, Diaph inh CS) | HKDC1 act conf inactive
COc1cc(C2/C(=C(\O)c3ccc4c(c3)CC(C)O4)C(=O)C(=O)N2CCN2CCOCC2)cc(OC)c1OC (stereo unspecified)	none (no result: Diaphorase act, G6PDH counter, Diaph inh CS)
O=S(=O)(NCc1cccnc1)c1cccs1	none
CCOC(=O)C1CCCN(C(=O)Cn2cnc3c2c(=O)n(C)c(=O)n3C)C1 (stereo unspecified)	none
O=C(NCCc1ccccc1)C(c1cccs1)N(C(=O)CCl)c1ccc(Cl)cc1 (stereo unspecified)	HKDC1 inh 37 | HKDC1 act conf inactive
CC1CCN(S(=O)(=O)c2ccc3c(c2)N(CC(=O)N(C)Cc2ccco2)C(=O)CO3)CC1	none (no result: Diaphorase act, G6PDH counter, Diaph inh CS)
CCc1nn2c(=O)cc(COc3ccc(/C=C4\C(=N)N5N=C(C)SC5=NC4=O)cc3)nc2s1	HKDC1 inh 58 | HKDC1 act conf inactive
Cc1nn(-c2ccc(C(=O)NCC(c3ccco3)N3CCCC3)cc2)c(C)c1Cl (stereo unspecified)	none (no result: Diaphorase act, G6PDH counter, Diaph inh CS)
CC(=O)c1ccc(NC(=S)NCCc2ccc(S(N)(=O)=O)cc2)cc1	none
CC(C)Nc1nnc(SCC(=O)Nc2ccc3c(c2)C(=O)c2ccccc2C3=O)s1	HKDC1 inh 43, Diaph inh CS 52 | HKDC1 act conf inactive
c1ccc(C2=Nn3c(Cn4nnc5ccccc54)nnc3SC2)cc1	none (no result: Diaphorase act, G6PDH counter, Diaph inh CS)
CC1(C)Cn2c(nc(=O)c3c2NCN(CCc2ccccc2)C3)S1	none (no result: HKDC1 inh, PfGluPho inh)
O=C(NNC(=O)c1cccnc1)NC1CCCCC1	none | HKDC1 act conf inactive
CC(=O)Nc1ccc(NC(=O)C(C)OC(=O)CNC(=O)c2ccc(-c3ccccc3)cc2)cc1 (stereo unspecified)	none (no result: Diaphorase act, G6PDH counter, Diaph inh CS)
Oc1c(Cl)c(Cl)c2ncccc2c1Cl	none (no result: Diaphorase act, G6PDH counter, Diaph inh CS)
Cc1ccc2c(c1C)-c1c(ccc(C)c1C)C(=O)C2=O	HKDC1 inh 38 (no result: Diaphorase act, G6PDH counter, Diaph inh CS) | HKDC1 act conf inactive
CC(C)C(C(=O)O)N1C(=O)/C(=C/C=C/c2ccco2)SC1=S (stereo unspecified)	HKDC1 inh 51 | HKDC1 act conf inactive
NNc1ncnc2sc3c(c12)CCC3	none | HKDC1 act conf inactive
O=C(NCCC(=O)N1CCCC(C(F)(F)F)C1)c1ccc(Br)cc1 (stereo unspecified)	HKDC1 inh 36 (no result: Diaphorase act, G6PDH counter, Diaph inh CS) | HKDC1 act conf inactive
Cc1sc2nc(CN3CCOCC3)nc(NCCc3ccccc3)c2c1C	none
CCC(C(=O)OC)(C(=O)OC)c1ccc([N+](=O)[O-])cc1	none
O=[N+]([O-])c1ccc(-c2csc(N/N=C/c3cccnc3)n2)cc1	HKDC1 inh 36 | HKDC1 act conf inactive
N#CC(C#N)=c1ccc2c(c1)N1C3=C(CCCC3)CC3CCCCC31N=2 (stereo unspecified)	HKDC1 inh 39, Diaph inh CS 76 | HKDC1 act conf inactive
COc1cccc(/C=N/Nc2nnc(C)n2N)c1O	none (no result: Diaphorase act, G6PDH counter, Diaph inh CS)
O=c1c2ccccc2nc2sc3ccccc3n12	none
Cc1cc(C)n(-c2ccc(NC(=O)C3CCN(Cc4cc(C)c(C)o4)CC3)cc2)n1	HKDC1 inh 41 (no result: Diaphorase act, G6PDH counter, Diaph inh CS) | HKDC1 act conf inactive
CC(c1ccccc1)N1CC(C(=O)Nc2ccc(F)cc2)CC1=O (stereo unspecified)	none (no result: Diaphorase act, G6PDH counter, Diaph inh CS)
NCCc1c(-c2ccccc2)n(-c2ccccc2)c2ccccc12	none
Cc1noc(C)c1CSCC(=O)Nc1cc(C(F)(F)F)ccc1N1CCOCC1	none (no result: Diaphorase act, G6PDH counter, Diaph inh CS)
COC1=CC(=O)C=C(OC)C1=O	HKDC1 inh 66, PfGluPho inh 125 (no result: Diaphorase act, G6PDH counter, Diaph inh CS) | HKDC1 act conf inactive
CCOC(=O)CC1C(=O)NCCN1C(=O)c1c(Cl)cccc1Cl (stereo unspecified)	none (no result: Diaphorase act, G6PDH counter, Diaph inh CS)
Cc1cc2nnc(SCC(=O)Nc3cc(S(=O)(=O)N4CCOCC4)ccc3Cl)n2c2ccccc12	HKDC1 inh 48 | HKDC1 act conf inactive
N#C/C(=C(/O)CCl)c1nc2c(s1)CCc1ccccc1-2	HKDC1 inh 44 (no result: Diaphorase act, G6PDH counter, Diaph inh CS) | HKDC1 act conf inactive
